The values below come from ChEMBL document CHEMBL1125672, “2-acetylpyridine thiosemicarbazones. 13. Derivatives with antifilarial activity” (1991).

One may read the Inhibition as the percentage by which the read-out fell short of the control. Higher therefore signals strong suppression.

What all share (type): functional
The test system of assay [1] is Onchocerca gutturosa. As to the kind of experiment: Mean motility score for treated Onchocerca gutturosa involving LLCMK2 feeder cells at a concentration of 1.95*10e-8 M at 0.5 h. An outline of the steps:
(§1)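 One male O. gutturosa per well over LLCMK2 feeder cells in MEM with 10% heat-inactivated FCS, antibiotics and bicarbonate, 5% CO2; compound introduced in DMSO (≤0.016%, equal DMSO in controls). Motility scored 0 (immotile) to 10 (maximal control activity) every 30 min to 4.5 h, then at 1, 2, 3, 4 and 7 days.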

Assay [2] deals with Onchocerca gutturosa. The assay is described as follows: Mean motility score for treated Onchocerca gutturosa involving LLCMK2 feeder cells at a concentration of 3.05*10e-8 M at […]. An outline of the steps: as §1
Assay [3] relates to Onchocerca volvulus. The assay is described as follows: Colorimetric quantification of male Onchocerca volvulus viability, expressed as % inhibition of formazan formation at 5*10e-6 M conc. by using tetrazolium Dye MTT assay. The procedure, abridged: (§2)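 Male O. volvulus dissected from human nodules within 24 h (kept in medium on ice), cultured without feeder cells in medium with 10% serum; drug from DMSO stock. MTT after 96 h: single worm, 0.5 mg/mL MTT, 30 min at 36.5 °C, formazan dissolved in DMSO 1 h at room temperature, absorbance 490 nm against DMSO blank.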
In general terms: Tetrazolium assays rely on reduction of a dye to a coloured formazan, in cell work by metabolically active cells.

For assay [4], the system named is Onchocerca gutturosa. The assay is described as follows: Colorimetric quantification of male Onchocerca gutturosa viability, expressed as % inhibition of formazan formation at 3.1*10e-6 M conc. by using tetrazolium Dye MTT assay. The procedure, abridged:
(§3)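 Single intact male O. gutturosa, cultured with LLCMK2 feeder cells in MEM + 10% heat-inactivated FCS (5% CO2), drug added from DMSO (≤0.016% DMSO in controls). MTT read after 168 h: worm in 0.5 mg/mL MTT, 30 min at 36.5 °C, formazan solubilized in DMSO 1 h at room temperature, absorbance 490 nm vs DMSO blank.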

Assay [5] concerns Onchocerca gutturosa. The assay is described as follows: Colorimetric quantification of male Onchocerca gutturosa viability, expressed as % inhibition of formazan formation at 4.88*10e-8M conc. by using tetrazolium Dye MTT assay. An outline of the steps: as §3
Assay [6] relates to Onchocerca gutturosa. The assay is described as follows: Mean motility score for treated Onchocerca gutturosa involving LLCMK2 feeder cells at a concentration of 3.1*10e-6 M at 168 h. An outline of the steps: (§4)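 Single male O. gutturosa worms (obtained following abattoir slaughter) per well in Eagle's MEM with 10% heat-inactivated fetal calf serum, penicillin, streptomycin, amphotericin B and bicarbonate, over LLCMK2 feeder cells, 5% CO2 in air. Drug dissolved in DMSO; controls received matched DMSO ≤0.016%. Motility scored 0 (immotile) to 10 (maximum control activity) every 30 min to 4.5 h, then days 1, 2, 3, 4, 7.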

Assay [7] has as its system Onchocerca gutturosa. The assay is described as follows: Mean motility score for treated Onchocerca gutturosa involving LLCMK2 feeder cells at a concentration of 4.88*10e-8M at 1 h. The procedure, abridged: as §4
Assay [8] deals with Onchocerca gutturosa. As to the kind of experiment: Mean motility score for treated Onchocerca gutturosa involving LLCMK2 feeder cells at a concentration of 4.88*10e-8M at 1.5 h. The procedure, abridged:
as §4

Assay [9] has as its system Onchocerca gutturosa. The assay is described as follows: Mean motility score for treated Onchocerca gutturosa involving LLCMK2 feeder cells at a concentration of 4.88*10e-8M at 3 h. The procedure, abridged:
as §4

Assay [10] concerns Onchocerca gutturosa. The assay is described as follows: Mean motility score for treated Onchocerca gutturosa involving LLCMK2 feeder cells at a concentration of 4.88*10e-8M at 4.5 h. The procedure, abridged: as §4
The test system of assay [11] is Onchocerca gutturosa. As to the kind of experiment: Mean motility score for treated Onchocerca gutturosa involving LLCMK2 feeder cells at a concentration of 4.88*10e-8M at 72 h. The procedure, abridged:
as §4

In assay [12] the test system is Onchocerca gutturosa. The assay is described as follows: Mean motility score for treated Onchocerca gutturosa involving LLCMK2 feeder cells at a concentration of 3.1*10e-6 M at 4.5 h. An outline of the steps: as §4
Assay [13] concerns Onchocerca gutturosa. The assay is described as follows: Mean motility score for treated Onchocerca gutturosa involving LLCMK2 feeder cells at a concentration of 3.1*10e-6 M at 48 h. The procedure, abridged: as §4
Assay [14] relates to Onchocerca gutturosa. The assay is described as follows: Mean motility score for treated Onchocerca gutturosa involving LLCMK2 feeder cells at a concentration of 3.1*10e-6 M at 96 h. An outline of the steps:
as §4

Assay [15] deals with Onchocerca gutturosa. The assay is described as follows: Mean motility score for treated Onchocerca gutturosa involving LLCMK2 feeder cells at a concentration of 1.95*10e-8 M at 2 h. The procedure, abridged: as §1
For assay [16], the system named is Onchocerca gutturosa. As to the kind of experiment: Mean motility score for treated Onchocerca gutturosa involving LLCMK2 feeder cells at a concentration of 3.1*10e-6 M at 2.5 h. An outline of the steps: as §4
In assay [17] the test system is Onchocerca gutturosa. As to the kind of experiment: Mean motility score for treated Onchocerca gutturosa involving LLCMK2 feeder cells at a concentration of 3.1*10e-6 M at 24 h. An outline of the steps: as §4
Assay [18] concerns Brugia pahangi. The assay is described as follows: anti-filarial Activity was measured against Brugia pahangi in jirds at 100 mg/kg/day(5 days) dose. An outline of the steps:
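Jirds with established B. pahangi or A. viteae infections were given drug once daily for 5 days by subcutaneous injection, at the maximum tolerated dose and, where supply allowed, graded lower doses. Tolerance was first checked in noninfected jirds with a single 200 mg/kg oral or subcutaneous dose, watching 72 h for excessive weight loss or death. Macrofilarial suppression was the read-out.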

In assay [19] the test system is Onchocerca gutturosa. As to the kind of experiment: Mean motility score for treated Onchocerca gutturosa involving LLCMK2 feeder cells at a concentration of 3.05*10e-9 M at 0.5 h. An outline of the steps: as §1
Assay [20] has as its system Onchocerca volvulus. As to the kind of experiment: Colorimetric quantification of male Onchocerca volvulus viability, expressed as % inhibition of formazan formation at 5*10e-5 M conc. by using tetrazolium Dye MTT assay. An outline of the steps:
as §2

Assay [21] deals with Onchocerca gutturosa. The assay is described as follows: Colorimetric quantification of male Onchocerca gutturosa viability, expressed as % inhibition of formazan formation at 1.94*10e-7M conc. by using tetrazolium Dye MTT assay. The procedure, abridged:
as §3

In assay [22] the test system is Onchocerca gutturosa. As to the kind of experiment: Mean motility score for treated Onchocerca gutturosa involving LLCMK2 feeder cells at a concentration of 1.21*10e-8M at 0.5 h. An outline of the steps:
as §1

Assay [23] relates to Onchocerca gutturosa. As to the kind of experiment: Mean motility score for treated Onchocerca gutturosa involving LLCMK2 feeder cells at a concentration of 1.21*10e-8M at 1 h. An outline of the steps:
as §1

Assay [24] has as its system Onchocerca gutturosa. The assay is described as follows: Mean motility score for treated Onchocerca gutturosa involving LLCMK2 feeder cells at a concentration of 1.21*10e-8M at 1.5 h. An outline of the steps:
as §1

The subject of assay [25] is Onchocerca gutturosa. The assay is described as follows: Mean motility score for treated Onchocerca gutturosa involving LLCMK2 feeder cells at a concentration of 1.21*10e-8M at 2 h. The procedure, abridged:
as §1

Assay [26] has as its system Onchocerca gutturosa. The assay is described as follows: Mean motility score for treated Onchocerca gutturosa involving LLCMK2 feeder cells at a concentration of 3.05*10e-9 M at 2 h. The procedure, abridged: as §4
Assay [27] has as its system Onchocerca gutturosa. As to the kind of experiment: Mean motility score for treated Onchocerca gutturosa involving LLCMK2 feeder cells at a concentration of 1.21*10e-8M at 96 h. An outline of the steps:
as §1

In assay [28] the test system is Onchocerca gutturosa. As to the kind of experiment: Mean motility score for treated Onchocerca gutturosa involving LLCMK2 feeder cells at a concentration of 1.94*10e-7M at 2 h. An outline of the steps: as §1
Assay [29] has as its system Onchocerca gutturosa. The assay is described as follows: Mean motility score for treated Onchocerca gutturosa involving LLCMK2 feeder cells at a concentration of 1.94*10e-7M at 48 h. An outline of the steps:
as §1

The test system of assay [30] is Onchocerca gutturosa. The assay is described as follows: Mean motility score for treated Onchocerca gutturosa involving LLCMK2 feeder cells at a concentration of 1.94*10e-7M at 72 h. An outline of the steps:
as §1

For the compound `C/C(=N\NC(=S)N1CCCCCC1)c1ccccn1`, the Motility was found to be 8.8 in [1]; 8.5 in assay [2]; 0 in [6]; 9 in [7]; 8.5 in assay [8]; 9 in assay [9]. Besides, the Motility came to 9.8 in assay [10]; 3.5 in assay [11]; 9.5 in [12]; 2.8 in assay [13]; 0 in [14]; 9.3 in assay [15]. The Motility is 8.5 in assay [16] and 4 in assay [17]. Also, the Inhibition in assay [3] amounted to 58.2%; in assay [4], 90.2%; in assay [5], 31.7%.

In assay [18], `C/C(=N\NC(S)=Nc1ccccc1N)c1ccccn1` registered a Suppression of 100%. In addition, the Motility in assay [19] came out at 8.8; in [22], 9; in assay [23] it was 8.5; in assay [24], 4.3; in [25], 3.3; in assay [26], 7.5. Also, the Motility in assay [27] was determined as 3.8; in assay [28], 9; in [29] it was 4; in assay [30], 1.5. Also, the values for the Inhibition in assay [20] and in [21] were 53.8% and 84.8%, respectively.
